The target in series [1] is T1, Nuclear receptor subfamily 1 group D member 1 (Homo sapiens) (UniProt P20393).
T1 sequence (whole entry): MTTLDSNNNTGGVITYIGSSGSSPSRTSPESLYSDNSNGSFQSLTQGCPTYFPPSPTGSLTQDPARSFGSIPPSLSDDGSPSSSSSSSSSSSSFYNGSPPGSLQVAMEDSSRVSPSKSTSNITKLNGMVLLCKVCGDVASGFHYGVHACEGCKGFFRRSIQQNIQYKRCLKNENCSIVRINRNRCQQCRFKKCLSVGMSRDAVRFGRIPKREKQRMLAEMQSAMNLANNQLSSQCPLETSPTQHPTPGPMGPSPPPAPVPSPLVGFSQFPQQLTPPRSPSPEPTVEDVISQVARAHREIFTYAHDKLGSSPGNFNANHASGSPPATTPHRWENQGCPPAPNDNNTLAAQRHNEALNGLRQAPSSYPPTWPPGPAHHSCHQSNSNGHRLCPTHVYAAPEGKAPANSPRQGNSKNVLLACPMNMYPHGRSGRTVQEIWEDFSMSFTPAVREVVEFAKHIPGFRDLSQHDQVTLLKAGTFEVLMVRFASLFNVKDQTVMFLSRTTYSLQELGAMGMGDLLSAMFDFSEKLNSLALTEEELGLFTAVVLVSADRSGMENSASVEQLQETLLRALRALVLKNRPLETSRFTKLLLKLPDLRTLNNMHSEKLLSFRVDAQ
Kind of series: Agonist activity at Rev-Erbalpha expressed in HEK293 cells coexpressing […] promoter assessed as repression of transcription at 10 uM after 24 hrs by dual-Glo luciferase assay relative to control. The series is classed as functional, cell-based. The procedure, abridged:
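Cells co-transfected with full-length Rev-erbα expression plasmid plus Bmal1 promoter-luciferase reporter; renilla luciferase for normalization and toxicity check. Average of 2 or more experiments.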

In series [2] the target is T2, Nuclear receptor subfamily 1 group D member 1 (Homo sapiens, UniProt P20393).
T2 sequence (P20393 whole entry): T1 sequence (whole entry)
Kind of series: Agonist activity at Rev-Erbalpha expressed in HEK293 cells coexpressing […] promoter assessed as repression of transcription after 24 hrs by dual-Glo luciferase assay. It is filed as functional, cell-based. The procedure, abridged:
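Cells co-transfected with full-length Rev-erbα expression plasmid and Bmal1 promoter-driven luciferase reporter. Renilla luciferase used for normalization and toxicity monitoring. Average of 2 or more experiments.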

Series [3] is described as follows: Drug uptake in C57BL/6 mouse brain at 50 mg/kg, ip measured after 8 hrs by LC-MS/MS analysis.
Series [4] is described as follows: Plasma concentration in C57BL/6 mouse at 10 mg/kg, ip measured after 2 hrs by LC-MS/MS analysis. It is filed as ADME, organism-based. Details: dose 10 mg/kg, route intraperitoneal. The method in brief:
(§1)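 C57Bl6 mice (n = 3) given 10 mg/kg IP in 10:10:80 DMSO:Tween:water; blood and brain collected at 2 h. Plasma frozen at −80°C. Plasma and brain mixed with acetonitrile (1:5 v:v or w:v), brain probe-sonicated. Drug quantified by LC-MS/MS against standards in plasma or blank brain matrix.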

A short description of series [5]: Drug uptake in C57BL/6 mouse brain at 10 mg/kg, ip measured after 2 hrs by LC-MS/MS analysis. The series is classed as ADME, organism-based. Details: dose 10 mg/kg, route intraperitoneal. Conditions: read-out: Drug uptake. The procedure, abridged: as §1

Bounds are passed on as bounds.

Results on 46 molecules are retold here after ChEMBL document CHEMBL2057134, “Small molecule tertiary amines as agonists of the nuclear hormone receptor Rev-erbα” (Bioorg Med Chem Lett, 2012).

For the molecule `CC(C)(C)OC(=O)N1CCC(CN(Cc2ccc(Cl)cc2)Cc2ccc([N+](=O)[O-])s2)CC1`, the Ratio in series [1] stood at 0.8.
Consider `CC(C)(C)OC(=O)CN(Cc1ccc([N+](=O)[O-])s1)Cc1cccc2ccccc12`, for which, in series [1], the Ratio came out at 0.6. Besides, the half-maximal effective concentration (EC50) (in general, the concentration that produces a half-maximal response) in series [2] was 2.5 µM.
For `O=[N+]([O-])c1ccc(CN(Cc2ccc(Cl)cc2)CC2COc3ccccc3O2)s1` (racemic) the same measures were 0.4 and 7.8 µM.
On the same counts, the results for `NC(=O)CN(Cc1ccc(Cl)cc1)Cc1ccc([N+](=O)[O-])s1` are 0.75 and 3 µM.
For `CC(=O)N1CCC(CN(Cc2ccc(Cl)cc2)Cc2ccc([N+](=O)[O-])s2)C1` (racemic) the same measures were 0.35 and 1.6 µM.
Take `CC(C)(C)OC(=O)N1CCC(N(Cc2ccc(Cl)cc2)Cc2ccc([N+](=O)[O-])s2)C1` (racemic): the Ratio in series [1] worked out at 0.24. Moreover, in series [2], the EC50 is 1.6 µM.
For the molecule `CC(C)(C)OC(=O)CN(Cc1ccc2ccccc2c1)Cc1ccc([N+](=O)[O-])s1`, in series [1], the Ratio is 0.6.
For the molecule `O=[N+]([O-])c1ccc(CN(Cc2ccc(Cl)cc2)Cc2nc3ccccc3s2)s1`, in series [1], the Ratio came to 0.5. In series [2], the half-maximal effective concentration (EC50) was 4 µM.
Take `CS(=O)(=O)n1ccc(CN(Cc2ccc(Cl)cc2)Cc2ccc([N+](=O)[O-])s2)c1`: the Ratio in series [1] was 1.
Molecule `CCOC(=O)N1CCC(CN(Cc2ccc(Cl)cc2)Cc2ccc([N+](=O)[O-])s2)C1` (racemic) [SR9009] came in with a concentration at 8 h in series [3] of 8700 nM.
As to `O=[N+]([O-])c1ccc(CN(Cc2ccc(Cl)cc2)Cc2ccc(C(F)(F)F)cc2)s1`, in series [1], the Ratio amounted to 0.45. Further, in series [2], the concentration giving a half-maximal response (EC50) was found to be 5.5 µM.
For `N#CCN(Cc1ccc(Cl)cc1)Cc1ccc([N+](=O)[O-])s1` the same measures were 0.79 and 2.5 µM.
Take `COc1ccc(CN(CC(=O)OC(C)(C)C)Cc2ccc([N+](=O)[O-])s2)cc1`: the Ratio in series [1] was determined as 0.68. For the same molecule, the EC50 in series [2] was determined as 2.9 µM.
Regarding `CCCCNC(=O)N1CCC(CN(Cc2ccc(Cl)cc2)Cc2ccc([N+](=O)[O-])s2)C1` (racemic), the concentration at 2 h was found to be 530 nM in series [4] and 240 nM in series [5]. For the same molecule, in series [1], the Ratio is 0.35. In addition, the 50% effective concentration (EC50) in series [2] came out at 0.67 µM.
With `COC(=O)CN(Cc1ccc(Cl)cc1)Cc1ccc([N+](=O)[O-])s1`, the Ratio in series [1] worked out at 0.8. In addition, the 50% effective concentration (EC50) in series [2] is 3.9 µM.
On the same counts, the results for `CC(C)(C)OC(=O)N1CCC(CN(Cc2ccc(Cl)cc2)Cc2ccc([N+](=O)[O-])s2)C1` (racemic) are 0.33 and 1.8 µM.
Turning to `Cc1ccc(S(=O)(=O)N2CCC(CN(Cc3ccc(Cl)cc3)Cc3ccc([N+](=O)[O-])s3)C2)cc1` (racemic), the Ratio in series [1] is above 1.
Consider `O=C(Nc1ccc([N+](=O)[O-])cc1)N1CCC(CN(Cc2ccc(Cl)cc2)Cc2ccc([N+](=O)[O-])s2)C1` (racemic), for which the Ratio in series [1] is 0.37. The EC50 in series [2] is 0.4 µM.
As for `CC(C)(C)OC(=O)CN(Cc1ccc([N+](=O)[O-])cc1)Cc1ccc([N+](=O)[O-])s1`, the Ratio in series [1] amounted to 0.58. Also, the EC50 in series [2] was 2.5 µM.
Consider `CC(C)(C)OC(=O)CN(Cc1ccc(Cl)cc1)Cc1cccs1`, for which the Ratio in series [1] was 0.93.
With `CC(C)(C)OC(=O)CN(Cc1ccc(F)cc1)Cc1ccc([N+](=O)[O-])s1`, the Ratio in series [1] stood at 0.77. Also, in series [2], the EC50 was 2 µM.
For `C=CCOC(=O)N1CCC(CN(Cc2ccc(Cl)cc2)Cc2ccc([N+](=O)[O-])s2)C1` (racemic) the same measures were 0.35 and 0.67 µM.
Turning to `O=C(Oc1ccccc1)N1CCC(CN(Cc2ccc(Cl)cc2)Cc2ccc([N+](=O)[O-])s2)C1` (racemic), the Ratio in series [1] is 0.55.
Still for that read-out and setting: the value for `CC(C)(C)OC(=O)N1CCC(N(Cc2ccc(Cl)cc2)Cc2ccc([N+](=O)[O-])s2)CC1` was 0.31.
In the case of `O=[N+]([O-])c1ccc(CN(Cc2ccc(Cl)cc2)CC2CCCCC2)s1`, the Ratio in series [1] worked out at 0.3. Besides, the concentration giving a half-maximal response (EC50) in series [2] is 7.4 µM.
On the same counts, the results for `CC(C)(C)OC(=O)CN(Cc1ccc([N+](=O)[O-])s1)S(=O)(=O)c1cccc2ccccc12` are 0.37 and 0.8 µM.
Take `CS(=O)(=O)N1CCC(CN(Cc2ccc(Cl)cc2)Cc2ccc([N+](=O)[O-])s2)C1` (racemic): the results for the concentration at 2 h in series [4] and in series [5] were 540 nM and 1300 nM, respectively. The Ratio in series [1] came to 0.3. Moreover, the concentration for a half-maximal effect (EC50) in series [2] stood at 0.57 µM.
With `CC(C)(C)OC(=O)CNCc1ccc(Cl)cc1`, the Ratio in series [1] is 1.2.
On the same count and under the same terms, the value for `CC(C)(C)OC(=O)N1CCCC(CN(Cc2ccc(Cl)cc2)Cc2ccc([N+](=O)[O-])s2)C1` (racemic) was 0.9.
For the molecule `O=C(c1cccc2ccccc12)N(Cc1ccc(Cl)cc1)Cc1ccc([N+](=O)[O-])s1`, the Ratio in series [1] came out at 0.4. Also, the concentration for a half-maximal effect (EC50) in series [2] was 2.6 µM.
As to `O=[N+]([O-])c1ccc(CN(Cc2ccc(Cl)cc2)CC2CCN(Cc3ccccc3)C2)s1` (racemic), the Ratio in series [1] turned out to be 1.
The same measure, in the same setting: the value for `CC(C)(C)OC(=O)CN(Cc1ccncc1)Cc1ccc(Cl)cc1` was 0.81.
Same read-out and setting: the result for `CC(C)(C)OC(=O)CN(Cc1ccc(Cl)cc1)CC1CCCC1` reads 1.1.
Regarding `O=C(Nc1ccccc1)N1CCC(CN(Cc2ccc(Cl)cc2)Cc2ccc([N+](=O)[O-])s2)C1` (racemic), in series [1], the Ratio stood at 0.33. Besides, the EC50 in series [2] stood at 0.62 µM.
On the same counts, the results for `Cc1ccc(S(=O)(=O)N(Cc2ccc(Cl)cc2)Cc2ccc([N+](=O)[O-])s2)cc1` are 0.5 and 2.5 µM.
On to `CC(C)(C)OC(=O)CN(Cc1ccc(Cl)cc1)Cc1cnc[nH]1`, for which the Ratio in series [1] is 0.88.
The same measure, in the same setting: the value for `CN1CCC(CN(Cc2ccc(Cl)cc2)Cc2ccc([N+](=O)[O-])s2)C1` (racemic) was 0.95.
In the case of `O=[N+]([O-])c1ccc(CN(Cc2ccc(Cl)cc2)CC2CCN(S(=O)(=O)Cc3ccccc3)C2)s1` (racemic), the Ratio in series [1] is 0.4. In addition, the EC50 in series [2] was determined as 0.63 µM.
For the molecule `CC(C)(C)OC(=O)CN(Cc1ccccc1)Cc1ccc([N+](=O)[O-])s1`, the Ratio in series [1] turned out to be 1.1.
As for `CC(C)(C)OC(=O)CN(Cc1ccc([N+](=O)[O-])s1)C(=O)c1cccc2ccccc12`, in series [1], the Ratio worked out at 0.48. The EC50 in series [2] came out at 2.6 µM.
On to `O=C(O)CN(Cc1ccc(Cl)cc1)Cc1ccc([N+](=O)[O-])s1`, for which the Ratio in series [1] turned out to be 0.85.
Turning to `O=[N+]([O-])c1ccc(CN(Cc2ccc(Cl)cc2)CC2CCN(S(=O)(=O)c3cccc4ccccc34)C2)s1` (racemic), the Ratio in series [1] turned out to be 0.45. In series [2], the half-maximal effective concentration (EC50) amounted to 0.45 µM.
In the case of `CC(C)(C)OC(=O)N1CCCC(N(Cc2ccc(Cl)cc2)Cc2ccc([N+](=O)[O-])s2)C1` (racemic), the Ratio in series [1] turned out to be 0.14.
Turning to `Cc1ccc(S(=O)(=O)N(CC(=O)OC(C)(C)C)Cc2ccc([N+](=O)[O-])s2)cc1`, the Ratio in series [1] was 0.5. Further, the 50% effective concentration (EC50) in series [2] was 3 µM.
Regarding `CC(C)(C)OC(=O)CN(Cc1ccc(Cl)cc1)Cc1nc2ccccc2s1`, in series [1], the Ratio is 0.82.
`O=[N+]([O-])c1ccc(CN(Cc2ccc(Cl)cc2)Cc2ccc3ccccc3c2)s1`: the Ratio in series [1] worked out at 0.7. The EC50 in series [2] worked out at 8.8 µM.
